{"data": "Published values pooled from the literature", "DRD5": "D(1B) dopamine receptor (DRD5, Homo sapiens, UniProt P21918)", "SLC10A2": "Ileal sodium/bile acid cotransporter (SLC10A2, Homo sapiens, UniProt Q12908)", "Hypoxanthine-guanine-xanthine phosphoribosyltransferase": "Hypoxanthine-guanine-xanthine phosphoribosyltransferase (Plasmodium falciparum, UniProt P20035)", "CYP1B1": "Cytochrome P450 1B1 (CYP1B1, Homo sapiens, UniProt Q16678)", "HRH3": "Histamine H3 receptor (HRH3, Homo sapiens, UniProt Q9Y5N1)", "WDR5": "WD repeat-containing protein 5 (WDR5, Homo sapiens, UniProt P61964)", "PDEB1": "Class 1 phosphodiesterase PDEB1 (PDEB1, Trypanosoma brucei, UniProt Q8WQX9)"}
{"Compound": "COc1ccccc1N1CCN(CCCCN2CCc3ccccc3C2=O)CC1", "target": "DRD5", "test": "ligand displacement, radioligand", "Ki [µM]": 6.86}
{"Compound": "NS(=O)(=O)c1cc2c(cc1Cl)NCNS2(=O)=O", "target": "SLC10A2", "test": "transporter uptake, inhibitor", "Ki [µM]": 2020}
{"Compound": "CN(C(=O)[C@@H]1Cc2ccccc2CN1C(=O)Cc1ccc(Cl)cc1)c1ccc(N2CCCCC2=O)cc1", "target": "Coagulation factor X (F10, Homo sapiens, UniProt P00742)", "test": "enzyme activity, inhibitor, absorbance", "Ki [µM]": 0.65}
{"Compound": "O=C1CN(CC[C@@H](CO)NCc2c[nH]c3c(O)nc(O)nc23)S(=O)(=O)N1", "target": "Hypoxanthine-guanine-xanthine phosphoribosyltransferase", "test": "enzyme activity, inhibitor", "conditions": "pH 7.4", "Ki [µM]": "> 20"}
{"Compound": "CCOc1c(O)cc(Br)c2c1CN1CCc3cc(OCC(F)F)c(O)cc3[C@@H]1C2", "target": "DRD5", "test": "cell-free assay, radioligand", "Ki [µM]": 0.082}
{"Compound": "C[C@H]1[C@H](NC(=O)/C(=N\\OC(C)(C)C(=O)O)c2csc(N)n2)C(=O)N1S(=O)(=O)O", "target": "SLC10A2", "test": "transporter uptake, inhibitor", "Ki [µM]": 1850}
{"Compound": "C#Cc1ccc2oc(-c3ccccc3)cc(=O)c2c1", "target": "CYP1B1", "test": "enzyme activity, inhibitor, fluorescence", "conditions": "6 min, pH 7.6", "Ki [µM]": 0.54}
{"Compound": "NS(=O)(=O)NC[C@@H](CO)NCc1c[nH]c2c(O)ncnc12", "target": "Hypoxanthine-guanine-xanthine phosphoribosyltransferase", "test": "enzyme activity, inhibitor", "conditions": "pH 7.4", "Ki [µM]": "> 20"}
{"Compound": "CC(=O)S[C@@H]1CC2=CC(=O)CC[C@]2(C)[C@H]2CC[C@@]3(C)[C@@H](CC[C@@]34CCC(=O)O4)[C@H]12", "target": "SLC10A2", "test": "transporter uptake, inhibitor", "Ki [µM]": 110}
{"Compound": "C#Cc1cccc2oc(-c3ccccc3)cc(=O)c12", "target": "CYP1B1", "test": "enzyme activity, inhibitor, fluorescence", "conditions": "6 min, pH 7.6", "Ki [µM]": 0.21}
{"Compound": "CN(C)c1ccc(/C=C/C=C2\\CCc3ccc(OCCCN4CCCCC4)cc3C2=O)cc1", "target": "HRH3", "test": "ligand displacement, radioligand", "conditions": "cell membranes", "Ki [µM]": 0.101}
{"Compound": "OC[C@@]12C[C@@H]1[C@@H](n1cnc3c(NC(C4CCCC4)C4CCCC4)nc(Cl)cc31)[C@H](O)[C@@H]2O", "target": "DRD5", "test": "cell-free assay, radioligand", "Ki [µM]": 5.1}
{"Compound": "O=C(NCc1cc(Cl)cc(Cl)c1)c1cccc(Cn2ccnc2)c1", "target": "WDR5", "test": "ligand displacement, FP", "Ki [µM]": 0.681}
{"Compound": "CN1CCN(CCCOc2ccc(Nc3nccc(NCc4ccccc4)n3)cc2)CC1", "target": "HRH3", "test": "ligand displacement, radioligand", "conditions": "cell membranes", "Ki [µM]": 0.383}
{"Compound": "O=C1c2ccccc2CCN1CCCCN1CCN(c2ccccn2)CC1", "target": "DRD5", "test": "ligand displacement, radioligand", "Ki [µM]": 9.36}
{"Compound": "NS(=O)(=O)NC[C@@H](CO)NCc1c[nH]c2c(O)nc(O)nc12", "target": "Hypoxanthine-guanine-xanthine phosphoribosyltransferase", "test": "enzyme activity, inhibitor", "conditions": "pH 7.4", "Ki [µM]": "> 20"}
{"Compound": "CC(C(=O)O)c1cccc(C(=O)c2ccccc2)c1 (stereo not drawn)", "target": "SLC10A2", "test": "transporter uptake, inhibitor", "Ki [µM]": 178}
{"Compound": "COc1cc(CNC(=O)c2cccc(CNC3=NCCN3)c2F)cc(OC)c1", "target": "WDR5", "test": "ligand displacement, FP", "Ki [µM]": 1.23}
{"Compound": "C#Cc1ccc2c(=O)cc(-c3ccccc3)oc2c1", "target": "CYP1B1", "test": "enzyme activity, inhibitor, fluorescence", "conditions": "6 min, pH 7.6", "Ki [µM]": 0.42}
{"Compound": "O=C1CN(CC[C@@H](CO)NCc2c[nH]c3c(O)ncnc23)S(=O)(=O)N1", "target": "Hypoxanthine-guanine-xanthine phosphoribosyltransferase", "test": "enzyme activity, inhibitor", "conditions": "pH 7.4", "Ki [µM]": "> 20"}
{"Compound": "CCCc1ccc(OCCCCCN2CCCCCC2)cc1", "target": "HRH3", "test": "ligand displacement, radioligand", "conditions": "cell membranes", "Ki [µM]": 0.0563}
{"Compound": "COc1cc(O)c(CC=C(C)C)c2c1C(=O)CC(c1ccc(O)cc1)O2 (stereo not drawn)", "target": "CYP1B1", "test": "enzyme activity, inhibitor, fluorescence", "conditions": "15 min, pH 7.4", "Ki [µM]": 0.54}
{"Compound": "CN(C)c1ccc(/C=C2\\CCc3cc(OCc4ccc(OCCCN5CCCCC5)cc4)ccc3C2=O)cc1", "target": "HRH3", "test": "ligand displacement, radioligand", "conditions": "cell membranes", "Ki [µM]": 0.041}
{"Compound": "CNC(=C[N+](=O)[O-])NCCSCc1ccc(CN(C)C)o1", "target": "SLC10A2", "test": "transporter uptake, inhibitor", "Ki [µM]": 886}
{"Compound": "CCCCN1CCC(COC(=O)c2ccc(N)c(OCF)c2)CC1", "target": "DRD5", "test": "cell-free assay, radioligand", "Ki [µM]": "> 10"}
{"Compound": "CCCc1ccc(OCCCCCN2CCCCC2)cc1", "target": "HRH3", "test": "ligand displacement, radioligand", "conditions": "cell membranes", "Ki [µM]": 0.048}
{"Compound": "COc1ccc(C2=NN(C3CCCCCC3)C(=O)C3CC=CCC23)cc1-c1ccc(C(=O)N2CC[C@@H](O)C2)cc1 (mixture of isomers)", "target": "PDEB1", "test": "enzyme activity, inhibitor", "Ki [µM]": 0.251}
{"Compound": "CCCCNc1cc(C(=O)O)cc(S(N)(=O)=O)c1Oc1ccccc1", "target": "SLC10A2", "test": "transporter uptake, inhibitor", "Ki [µM]": 225}
{"Compound": "Cc1nc(F)ccc1-c1cc(C(=O)NCc2ccc(Cl)c(Cl)c2)ccc1Cn1ccn(C)c1=N", "target": "WDR5", "test": "ligand displacement, FP", "Ki [µM]": "> 5"}
{"Compound": "COc1ccc(C2=NN(C3CCCCCC3)C(=O)C3CC=CCC23)cc1-c1ccc(C(=O)N2CCC[C@@H]2C(N)=O)cc1 (mixture of isomers)", "target": "PDEB1", "test": "enzyme activity, inhibitor", "Ki [µM]": 0.501}
{"Compound": "CCc1ccc(CCOc2ccc(CC3SC(=O)NC3=O)cc2)nc1 (stereo not drawn)", "target": "SLC10A2", "test": "transporter uptake, inhibitor", "Ki [µM]": "< 100"}
{"Compound": "O=C1c2ccccc2CCN1CCCCN1CCN(c2cccc(Cl)c2Cl)CC1", "target": "DRD5", "test": "ligand displacement, radioligand", "Ki [µM]": 2.38}
{"Compound": "CCCc1ccc(OCCCCCN2CCC(C)CC2)cc1", "target": "HRH3", "test": "ligand displacement, radioligand", "conditions": "cell membranes", "Ki [µM]": 0.156}
{"Compound": "CC(C)=CCc1c(O)cc(O)c2c1O[C@H](c1ccc(O)cc1)CC2=O", "target": "CYP1B1", "test": "enzyme activity, inhibitor, fluorescence", "conditions": "15 min, pH 7.4", "Ki [µM]": 0.17}
{"Compound": "CN(C)c1ccc(/C=C/C=C2\\CCc3cc(OCCCN4CCCCC4)ccc3C2=O)cc1", "target": "HRH3", "test": "ligand displacement, radioligand", "conditions": "cell membranes", "Ki [µM]": 0.094}
{"Compound": "C=C[C@H]1C[N@@]2CC[C@H]1C[C@H]2[C@H](O)c1ccnc2ccc(OC)cc12", "target": "SLC10A2", "test": "transporter uptake, inhibitor", "Ki [µM]": 223}
{"Compound": "O=C1CCCc2ccc(OCc3ccc(OCCCN4CCCCC4)cc3)cc21", "target": "HRH3", "test": "ligand displacement, radioligand", "conditions": "cell membranes", "Ki [µM]": 0.017}
{"Compound": "CCCCCCCC/C=C\\CCCCCCCC(=O)NC(CO)(CO)CO", "target": "DRD5", "test": "ligand displacement, radioligand", "Ki [µM]": "> 10"}
{"Compound": "O=C1CN(C[C@@H](CO)NCc2c[nH]c3c(O)nc(O)nc23)S(=O)(=O)N1", "target": "Hypoxanthine-guanine-xanthine phosphoribosyltransferase", "test": "enzyme activity, inhibitor", "conditions": "pH 7.4", "Ki [µM]": "> 20"}
